Drawing on ChEMBL document CHEMBL3045582, “Chemical synthesis, in vitro acetohydroxyacid synthase (AHAS) inhibition, herbicidal activity, and computational studies of isatin derivatives” (2011), this text covers inhibition for 33 compounds.

SMILES strings stand for the structures.

Assay [1] concerns Brassica rapa subsp. oleifera. In words: Inhibition of Brassica rapa subsp. oleifera root growth at 10 mg/L. Type of assay: functional.
Assay [2] relates to Brassica rapa subsp. oleifera. In words: Inhibition of Brassica rapa subsp. oleifera at 100 mg/L. Type of assay: functional. The procedure, abridged: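 Rape (Brassica campestris L.) root growth assay, per the group's earlier published method; compound tested at 100 mg L-1; read-out is root length inhibition (%); monosulfuron used as reference herbicide.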
Assay [3] has as its target T1, Acetolactate synthase, chloroplastic (Arabidopsis thaliana) (UniProt P17597).
T1 sequence (whole entry): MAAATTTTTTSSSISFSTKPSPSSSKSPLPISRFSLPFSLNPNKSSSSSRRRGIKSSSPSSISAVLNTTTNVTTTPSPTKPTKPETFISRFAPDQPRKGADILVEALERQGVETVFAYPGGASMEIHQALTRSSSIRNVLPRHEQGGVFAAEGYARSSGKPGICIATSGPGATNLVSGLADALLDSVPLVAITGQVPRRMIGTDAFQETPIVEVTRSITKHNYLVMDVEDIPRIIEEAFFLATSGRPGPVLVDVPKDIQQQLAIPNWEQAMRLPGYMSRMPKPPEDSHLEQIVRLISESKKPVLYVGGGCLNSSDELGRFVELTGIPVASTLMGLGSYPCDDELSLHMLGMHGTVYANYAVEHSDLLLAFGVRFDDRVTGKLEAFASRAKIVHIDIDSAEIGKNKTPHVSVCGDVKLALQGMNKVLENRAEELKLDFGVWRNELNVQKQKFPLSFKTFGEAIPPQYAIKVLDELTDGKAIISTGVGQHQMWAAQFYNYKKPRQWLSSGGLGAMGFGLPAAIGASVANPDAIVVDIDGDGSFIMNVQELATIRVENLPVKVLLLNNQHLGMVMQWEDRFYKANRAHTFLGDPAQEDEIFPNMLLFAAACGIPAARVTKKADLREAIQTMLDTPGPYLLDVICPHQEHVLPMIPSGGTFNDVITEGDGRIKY
The experiment in a line: Inhibition of Arabidopsis thaliana AHAS at 100 mg/L colorimetric assay. The method, boiled down: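 Expressed and purified A. thaliana AHAS tested at a single concentration of 100 mg L-1. Enzyme activity was read by a colorimetric method described earlier, and the result is given as percent inhibition of AtAHAS activity.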

`O=C1Nc2ccccc2C1=O` [ISATIN]: 10 µg/mL produced 24% inhibition in assay [1]. Moreover, in assay [2], the inhibition (in general, the change of the read-out against control, counted positive when it falls) at 100 µg/mL turned out to be 52%. The compound also came in with an inhibition in assay [3] of 70%.

With `O=C1Nc2ccc(C(F)(F)F)cc2C1=O`, the inhibition at 10 µg/mL in assay [1] is 27%. The inhibition at 100 µg/mL in assay [2] worked out at 93%. Further, the inhibition in assay [3] stood at 60%.

Compound `O=C1Nc2ccc(F)cc2C1=O` [5-FLUOROISATIN] displayed an inhibition at 10 µg/mL in assay [1] of 52%. Also, the inhibition at 100 µg/mL in assay [2] came out at 88%. In assay [3], this compound came in with an inhibition of 65%.

With `CN1C(=O)C(=O)c2cccc(Cl)c21`, in assay [1], the inhibition at 10 µg/mL was 31%. In addition, in assay [2], testing at 100 µg/mL gave an inhibition of 59%. In addition, in assay [3], the inhibition was determined as 80%.

For `Cc1cc(C)n(CC(=O)N/N=C2\C(=O)Nc3ccccc32)n1`, at 10 µg/mL the inhibition in assay [1] was 0%. Moreover, in assay [2], at 100 µg/mL the inhibition was 27%. The compound also displayed an inhibition in assay [3] of 35%.

`Cc1ccc2c(c1)C(=O)C(=O)N2C`: the inhibition at 10 µg/mL in assay [1] amounted to 14%. This compound returned an inhibition at 100 µg/mL in assay [2] of 26%. Moreover, the inhibition in assay [3] was determined as 75%.

With `N#Cc1ccc(CN2C(=O)/C(=N\NC(=O)c3ccccc3)c3ccccc32)cc1`, testing at 10 µg/mL in assay [1] gave an inhibition of 2%. In addition, 100 µg/mL produced 48% inhibition in assay [2]. Also, the inhibition in assay [3] amounted to 20%.

Consider `O=C1Nc2ccc(S(=O)(=O)O)cc2C1=O`, for which, in assay [1], 10 µg/mL produced 4% inhibition. Moreover, the inhibition at 100 µg/mL in assay [2] amounted to 18%. In assay [3], this compound had an inhibition of 10%.

Regarding `CN1C(=O)C(=O)c2cc(I)ccc21`, in assay [1], the inhibition at 10 µg/mL is 13%. Further, the inhibition at 100 µg/mL in assay [2] stood at 27%. Besides, the inhibition in assay [3] came out at 60%.

Regarding `O=C1Nc2ccccc2/C1=N/O`, at 10 µg/mL the inhibition in assay [1] was 0%. Moreover, at 100 µg/mL the inhibition in assay [2] was 55%. In assay [3], this compound came in with an inhibition of 45%.

For the compound `COc1ccc2c(c1)C(=O)C(=O)N2` [5-METHOXYISATIN], the inhibition at 10 µg/mL in assay [1] was 20%. The inhibition at 100 µg/mL in assay [2] was 30%. The inhibition in assay [3] was 60%.

On to `Cc1ccc2c(c1)C(=O)C(=O)N2`, for which the inhibition at 10 µg/mL in assay [1] came to 13%. In assay [2], testing at 100 µg/mL gave an inhibition of 80%. In assay [3], this compound yielded an inhibition of 50%.

In turn, `O=C1Nc2ccc(Cl)cc2C1=O` had an inhibition at 10 µg/mL in assay [1] of 28%. The compound also had an inhibition at 100 µg/mL in assay [2] of 95%. In addition, in assay [3], the inhibition amounted to 55%.

Consider `O=C1Nc2c(I)cccc2/C1=N/NC(=O)c1ccccc1O`, for which the inhibition at 10 µg/mL in assay [1] came out at 0%. The compound further yielded an inhibition at 100 µg/mL in assay [2] of 25%. In addition, the inhibition in assay [3] came out at 95%.

The compound `CC(C)(C)c1ccc(CN2C(=O)/C(=N\NC(=O)c3ccccc3)c3ccccc32)cc1` registered an inhibition at 10 µg/mL in assay [1] of 0%. Also, the inhibition at 100 µg/mL in assay [2] is 15%. The compound also returned an inhibition in assay [3] of 60%.

Consider `O=C1Nc2c(I)cccc2/C1=N/NC(=O)c1cccc(F)c1`, for which the inhibition at 10 µg/mL in assay [1] was 51%. This compound also yielded an inhibition at 100 µg/mL in assay [2] of 81%. In assay [3], this compound came in with an inhibition of 75%.

Turning to `O=C1Nc2c(Cl)cccc2C1=O`, the inhibition at 10 µg/mL in assay [1] came to 51%. This compound also had an inhibition at 100 µg/mL in assay [2] of 83%. Also, the inhibition in assay [3] amounted to 70%.

As for `CN1C(=O)C(=O)c2cc(Cl)ccc21`, testing at 10 µg/mL in assay [1] gave an inhibition of 20%. This compound showed an inhibition at 100 µg/mL in assay [2] of 53%. The inhibition in assay [3] was found to be 60%.

In assay [1], `O=C1Nc2c(Br)cccc2/C1=N/NC(=O)c1cccc(F)c1` registered an inhibition at 10 µg/mL of 0%. In addition, at 100 µg/mL the inhibition in assay [2] was 16%. In addition, in assay [3], the inhibition was found to be 60%.

`CN1C(=O)C(=O)c2cc([N+](=O)[O-])ccc21` gave an inhibition at 10 µg/mL in assay [1] of 2%. The compound further came in with an inhibition at 100 µg/mL in assay [2] of 33%. In addition, in assay [3], the inhibition amounted to 25%.

In turn, `CN1C(=O)C(=O)c2ccccc21` yielded an inhibition at 10 µg/mL in assay [1] of 7%. In addition, the inhibition at 100 µg/mL in assay [2] is 24%. The inhibition in assay [3] amounted to 50%.

`Cc1ccnc(NC(=O)NS(=O)(=O)c2ccccc2C(=O)O)n1` [MONOSULFURON] returned an inhibition at 10 µg/mL in assay [1] of 64%. This compound registered an inhibition at 100 µg/mL in assay [2] of 78%. This compound showed an inhibition in assay [3] of 90%.

Consider `O=C(N/N=C1\C(=O)N(Cc2ccc(Cl)cc2Cl)c2ccccc21)c1ccccc1`, for which the inhibition at 10 µg/mL in assay [1] is 0%. Also, in assay [2], 100 µg/mL produced 6% inhibition. Further, the inhibition in assay [3] came out at 50%.

Compound `Cc1cc(Cl)cc2c1NC(=O)C2=O` returned an inhibition at 10 µg/mL in assay [1] of 10%. For the same compound, 100 µg/mL produced 65% inhibition in assay [2]. The inhibition in assay [3] was found to be 65%.

Regarding `O=C(N/N=C1\C(=O)N(Cc2cccc(F)c2)c2ccccc21)c1ccccc1`, the inhibition at 10 µg/mL in assay [1] came out at 0%. For the same compound, in assay [2], 100 µg/mL produced 40% inhibition. Besides, the inhibition in assay [3] amounted to 95%.

The compound `Cc1ccccc1CN1C(=O)/C(=N\NC(=O)c2ccccc2)c2ccccc21` showed an inhibition at 10 µg/mL in assay [1] of 0%. This compound also had an inhibition at 100 µg/mL in assay [2] of 0%. The same compound had an inhibition in assay [3] of 50%.

The compound `O=C1Nc2ccccc2/C1=N/Nc1ncccc1Cl` displayed an inhibition at 10 µg/mL in assay [1] of 0%. Testing at 100 µg/mL in assay [2] gave an inhibition of 19%. For the same compound, in assay [3], the inhibition turned out to be 70%.

On to `O=C1Nc2ccc([N+](=O)[O-])cc2C1=O` [5-NITROISATIN], for which, in assay [1], testing at 10 µg/mL gave an inhibition of 7%. For the same compound, the inhibition at 100 µg/mL in assay [2] amounted to 82%. The inhibition in assay [3] worked out at 60%.

`Cc1nc(C)c(C(=O)N/N=C2\C(=O)Nc3ccccc32)s1` had an inhibition at 10 µg/mL in assay [1] of 0%. Also, at 100 µg/mL the inhibition in assay [2] was 21%. The same compound registered an inhibition in assay [3] of 30%.

`O=C1Nc2ccc(I)cc2C1=O` [5-IODOISATIN] returned an inhibition at 10 µg/mL in assay [1] of 31%. The compound further had an inhibition at 100 µg/mL in assay [2] of 92%. In assay [3], this compound returned an inhibition of 70%.

Turning to `O=C1Nc2c(Br)cccc2/C1=N/NC(=O)c1ccccc1F`, the inhibition at 10 µg/mL in assay [1] was 14%. The compound also showed an inhibition at 100 µg/mL in assay [2] of 39%. In assay [3], this compound gave an inhibition of 95%.

As for `CN1C(=O)C(=O)c2cc(F)ccc21`, at 10 µg/mL the inhibition in assay [1] was 19%. This compound came in with an inhibition at 100 µg/mL in assay [2] of 59%. Also, the inhibition in assay [3] was 60%.

With `O=C(N/N=C1\C(=O)N(Cc2ccc(F)cc2)c2ccccc21)c1ccccc1`, 10 µg/mL produced 0% inhibition in assay [1]. Testing at 100 µg/mL in assay [2] gave an inhibition of 15%. This compound came in with an inhibition in assay [3] of 80%.
